Measurements reported in ChEMBL document CHEMBL3112391, “Ethoxysanguinarine Induces Inhibitory Effects and Downregulates CIP2A in Lung Cancer Cells” (ACS Med Chem Lett, 2014).
Calls of active or inactive are those of the source. The rule behind the calls is not given here.

Tests used:
NCI-H1975 [1] = test: Downregulation of CIP2A protein expression in human NCI-H1975 cells after 24 hrs by Western blot analysis; type: functional, cell-based
How it was run: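 H1975 cells were incubated with ESG at a series of concentrations, including 1 and 2 μM, for 24 h. Cell lysates were Western blotted with anti-CIP2A antibody.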

A549 [2] = test: Downregulation of CIP2A protein expression in human A549 cells after 24 hrs by Western blot analysis; type: functional, cell-based
How it was run: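 A549 cells were incubated with ESG at a series of concentrations, including 3.5 and 10 μM, for 24 h. Cell lysates were immunoblotted for CIP2A.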

A549 [3] = test: Downregulation of CIP2A mRNA expression in human A549 cells after 24 hrs by RT-PCR analysis; type: functional, cell-based
How it was run: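 Cells exposed to ESG for 24 h. CIP2A transcript level was measured by real-time quantitative RT-PCR.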

NCI-H1975 [4] = test: Cytotoxicity against human NCI-H1975 cells assessed as growth inhibition after 48 hrs by MTT assay; type: functional, cell-based; conditions: NCI-H1975, 48 h
How it was run: (§1)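 Lung cancer cell lines (adenocarcinoma, squamous and large cell lines) exposed to 0.5−10 μM for 48 h; viability read by MTT; IC50 taken from the dose–response.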

A549 [5] = test: Cytotoxicity against human A549 cells assessed as growth inhibition after 48 hrs by MTT assay; type: functional, cell-based; conditions: A549, 48 h; how it was run: as §1
A549 [6] = test: Downregulation of CIP2A protein expression in human A549 cells at 5 uM by Western blot analysis; type: functional, cell-based; conditions: TDE = time-dependent effect
How it was run: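 A549 cells treated with 5 μM over a time course; lysates immunoblotted for CIP2A.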

[7] = target: Protein CIP2A (Homo sapiens) (UniProt Q8TCG1); test: Induction of FLAG-tagged CIP2A (unknown origin) proteolysis transfected in human A549 cells after 4 to 12 hrs; type: cell-based
How it was run: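 A549 cells transfected 24 h with Flag-CIP2A, then treated over a time course; whole-cell lysates probed with anti-Flag.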

[8] = Cytotoxicity against human L78 cells assessed as growth inhibition after 48 hrs by MTT assay; type: functional, cell-based; conditions: L78, 48 h; how it was run: as §1
[9] = Cytotoxicity against human 95-D cells assessed as growth inhibition after 48 hrs by MTT assay; type: functional, cell-based; how it was run: as §1
A549 [10] = test: Cytotoxicity against human A549 cells assessed as growth inhibition at 5 uM after 24 hrs by MTT assay in presence of PP2A inhibitor okadaic acid; type: functional, cell-based
How it was run: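 A549 cells pretreated 2 h with okadaic acid (25 nM), then 5 μM test agent for 24 h; viability by MTT.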

A549 [11] = test: Induction of apoptosis in human A549 cells assessed as decrease in pro-caspase-8 protein expression at 1 to 10 uM after 24 hrs by Western blot analysis; type: functional, cell-based
How it was run: (§2)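 H1975 or A549 cells treated 24 h at various concentrations; lysates immunoblotted for apoptosis markers (PARP, caspases).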

NCI-H1975 [12] = test: Induction of apoptosis in human NCI-H1975 cells assessed as decrease in pro-caspase-8 protein expression at 1 to 2.5 uM after 24 hrs by Western blot analysis; type: functional, cell-based; how it was run: as §2
[13] = target: Protein CIP2A (Homo sapiens) (UniProt Q8TCG1); test: Inhibition of CIP2A in human A549 cells assessed as induction of PP2A activity at 5 uM after 4 to 8 hrs by Western blot analysis; type: cell-based
How it was run: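 A549 cells exposed to 5 μM over a time course, lysed, and PP2A activity measured in the lysates.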

[14] = Cytotoxicity against human SPC-A1 cells assessed as growth inhibition after 48 hrs by MTT assay; type: functional, cell-based; conditions: SPCA1, 48 h; how it was run: as §1
A549 [15] = test: Induction of apoptosis in human A549 cells assessed as PARP cleavage at 1 to 10 uM after 24 hrs by Western blot analysis; type: functional, cell-based; how it was run: as §2
A549 [16] = test: Induction of apoptosis in human A549 cells assessed as decrease in pro-caspase-9 protein expression at 1 to 10 uM after 24 hrs by Western blot analysis; type: functional, cell-based; how it was run: as §2
A549 [17] = test: Downregulation of CIP2A mRNA expression in human A549 cells at 1 to 10 uM after 24 hrs by RT-PCR analysis; type: functional, cell-based
How it was run: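 CIP2A transcript measured by real-time quantitative RT-PCR after 24 h treatment.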

NCI-H1975 [18] = test: Induction of apoptosis in human NCI-H1975 cells assessed as PARP cleavage at 1 to 2.5 uM after 24 hrs by Western blot analysis; type: functional, cell-based; how it was run: as §2
[19] = target: Protein CIP2A (Homo sapiens) (UniProt Q8TCG1); test: Inhibition of CIP2A in human A549 cells assessed as potentiation of cisplatin-induced PARP cleavage at 3.5 uM after 24 hrs by Western blot analysis; type: cell-based
How it was run: (§3)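 Cells cultured 24 h with test agent and/or cisplatin; lysates immunoblotted for PARP cleavage.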

NCI-H460 = test: Cytotoxicity against human NCI-H460 cells assessed as growth inhibition after 48 hrs by MTT assay; type: functional, cell-based; conditions: NCI-H460, 48 h; how it was run: as §1
A549 [20] = test: Induction of apoptosis in human A549 cells assessed as PARP cleavage at 5 uM after 24 hrs by Western blot analysis in presence of pan-caspase inhibitor z-VAD.fmk; type: functional, cell-based
How it was run: (§4)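 Cells pretreated 1 h with z-VAD-fmk (20 μM), then exposed for 24 h (H1975 at 1.5 μM, A549 at 5 μM); lysates immunoblotted for PARP and its cleavage fragment.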

[21] = Cytotoxicity against human GLC82 cells assessed as growth inhibition after 48 hrs by MTT assay; type: functional, cell-based; conditions: GLC82, 48 h; how it was run: as §1
[22] = target: Protein CIP2A (Homo sapiens) (UniProt Q8TCG1); test: Inhibition of CIP2A in human A549 cells assessed as downregulation of p-AKT protein expression at 1 to 10 uM after 24 hrs by Western blot analysis; type: cell-based
How it was run: (§5)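 H1975 or A549 cells incubated 24 h across a concentration series; whole-cell lysates immunoblotted for CIP2A, c-Myc, pAKT and total AKT.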

NCI-H1975 [23] = test: Downregulation of CIP2A protein expression in human NCI-H1975 cells at 1 to 2 uM after 24 hrs by Western blot analysis; type: functional, cell-based; how it was run: as §5
A549 [24] = test: Downregulation of CIP2A protein expression in human A549 cells at 3.5 to 10 uM after 24 hrs by Western blot analysis; type: functional, cell-based; how it was run: as §5
[25] = target: Protein CIP2A (Homo sapiens) (UniProt Q8TCG1); test: Inhibition of CIP2A in human NCI-H1975 cells assessed as downregulation of p-AKT protein expression at 1 to 2.5 uM after 24 hrs by Western blot analysis; type: cell-based; how it was run: as §5
NCI-H1975 [26] = test: Cytotoxicity against human NCI-H1975 cells assessed as growth inhibition at 1.5 uM after 24 hrs by MTT assay in presence of pan-caspase inhibitor z-VAD.fmk; type: functional, cell-based
How it was run: (§6)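 Cells pretreated 1 h with z-VAD-fmk (20 μM), then exposed for 24 h (H1975 at 1.5 μM, A549 at 5 μM); viability by MTT.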

NCI-H1975 [27] = test: Induction of apoptosis in human NCI-H1975 cells assessed as decrease in pro-caspase-9 protein expression at 1 to 2.5 uM after 24 hrs by Western blot analysis; type: functional, cell-based; how it was run: as §2
[28] = target: Protein CIP2A (Homo sapiens) (UniProt Q8TCG1); test: Inhibition of CIP2A in human NCI-H1975 cells assessed as potentiation of cisplatin-induced cell growth inhibition at 1 uM after 24 hrs by MTT assay; type: cell-based
How it was run: (§7)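 Cells treated 24 h with test agent, cisplatin or both (H1975: 1 μM with 10 μM cisplatin; A549: 3.5 μM with 20 μM cisplatin); viability by MTT.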

NCI-H1975 [29] = test: Induction of apoptosis in human NCI-H1975 cells assessed as PARP cleavage at 1.5 uM after 24 hrs by Western blot analysis in presence of pan-caspase inhibitor z-VAD.fmk; type: functional, cell-based; how it was run: as §4
[30] = target: Protein CIP2A (Homo sapiens) (UniProt Q8TCG1); test: Inhibition of CIP2A in human A549 cells assessed as potentiation of cisplatin-induced cell growth inhibition at 3.5 uM after 24 hrs by MTT assay; type: cell-based; how it was run: as §7
[31] = target: Protein CIP2A (Homo sapiens) (UniProt Q8TCG1); test: Inhibition of CIP2A in human NCI-H1975 cells assessed as potentiation of cisplatin-induced PARP cleavage at 1 uM after 24 hrs by Western blot analysis; type: cell-based; how it was run: as §3
NCI-H1975 [32] = test: Induction of apoptosis in human NCI-H1975 cells at 0.5 to 2.5 uM after 24 hrs by annexin V/propidium iodide staining-based flow cytometric analysis; type: functional, cell-based
How it was run: (§8)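 H1975 or A549 cells treated 24 h at various concentrations; apoptosis scored by annexin V/propidium iodide staining and flow cytometry.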

A549 [33] = test: Induction of apoptosis in human A549 cells at 2.5 to 10 uM after 24 hrs by annexin V/propidium iodide staining-based flow cytometric analysis; type: functional, cell-based; how it was run: as §8
[34] = target: Protein CIP2A (Homo sapiens) (UniProt Q8TCG1); test: Inhibition of CIP2A in human NCI-H1975 cells assessed as downregulation of c-Myc protein expression at 1 to 2.5 uM after 24 hrs by Western blot analysis; type: cell-based; how it was run: as §5
[35] = target: Protein CIP2A (Homo sapiens) (UniProt Q8TCG1); test: Inhibition of CIP2A in human A549 cells assessed as downregulation of c-Myc protein expression at 1 to 10 uM after 24 hrs by Western blot analysis; type: cell-based; how it was run: as §5
A549 [36] = test: Cytotoxicity against human A549 cells assessed as growth inhibition at 5 uM after 24 hrs by MTT assay in presence of pan-caspase inhibitor z-VAD.fmk; type: functional, cell-based; how it was run: as §6
[37] = target: Protein CIP2A (Homo sapiens) (UniProt Q8TCG1); test: Induction of CIP2A proteolysis in human A549 cells at 5 uM after 4 hrs in presence of protein synthesis inhibitor cycloheximide; type: cell-based
How it was run: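 A549 cells given 100 μg/mL cycloheximide with or without 5 μM test agent over a time course; whole-cell lysates probed for CIP2A.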

## C=C1C(=O)[C@]23[C@H](O)[C@H]1CC[C@H]2[C@@]12CO[C@@]3(O)C[C@@H]1C(C)(C)CC[C@@H]2OC(C)=O [RABDOCOETSIN B]
NCI-H1975 [1]
  Activity: Active
A549 [2]
  Activity: Active
A549 [3]
  Activity: Active
NCI-H1975 [4]
  IC50: 10300 nM
A549 [5]
  IC50: 14200 nM

## CCOC1c2c(ccc3c2OCO3)-c2ccc3cc4c(cc3c2N1C)OCO4 (stereo not given)
A549 [6]
  Activity: tde
[7]
  Activity: Active
[8]
  IC50: 1000 nM
[9]
  IC50: 2000 nM
A549 [10]
  growth inhibition (GI): inactive
A549 [11]
  Activity: Active
NCI-H1975 [12]
  Activity: Active
[13]
  inhibition: Active
[14]
  IC50: 1100 nM
A549 [15]
  Activity: Active
A549 [16]
  Activity: Active
A549 [17]
  Activity: Active
NCI-H1975 [18]
  Activity: Active
[19]
  inhibition: Active
NCI-H460
  IC50: 1560 nM
A549 [20]
  Activity: inactive
[21]
  IC50: 1300 nM
[22]
  inhibition: Active
NCI-H1975 [23]
  Activity: Active
NCI-H1975 [4]
  IC50: 1290 nM
A549 [24]
  Activity: Active
[25]
  inhibition: Active
NCI-H1975 [26]
  growth inhibition (GI): inactive
NCI-H1975 [27]
  Activity: Active
[28]
  inhibition: Active
A549 [5]
  IC50: 2740 nM
NCI-H1975 [29]
  Activity: inactive
[30]
  inhibition: Active
[31]
  inhibition: Active
NCI-H1975 [32]
  Activity: Active
A549 [33]
  Activity: Active
[34]
  inhibition: Active
[35]
  inhibition: Active
A549 [36]
  growth inhibition (GI): inactive
[37]
  Activity: Active
